Screens (PubChem BioAssay)
EWS-Fli block = inhibitors of EWS/Fli oncoprotein transcriptional activity; A673 NR0B1-luciferase reporter, viability-normalised; inhibition, % at 12.6 µM; hit rate 0.67% among 350,000;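 active = mean inhibition of at least 50% after viability correction, with every replicate also passing that limit; inconclusive = mean reaches 50% but only one of two replicates passes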;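 note: firefly luciferase signal divided by Alamar Blue viability fluorescence both relative to DMSO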
FGF22 binding = binders of recombinant human FGF22 by thermal shift | activity (Tm shift, normalised), % at 9.99 µM | Q9HCT0 | SYPRO orange fluorescence; percent of sucrose octasulfate shift, DMSO zero | AID 651658 | hit rate 1.5% among 340,000;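 active = mean Tm shift, scaled 0 neutral to 100 positive control, at about 1.3% or above, every replicate too, limit read from the data; inconclusive = no clear call, values can overlap the other calls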
Target sequence (Q9HCT0 whole entry, looked up): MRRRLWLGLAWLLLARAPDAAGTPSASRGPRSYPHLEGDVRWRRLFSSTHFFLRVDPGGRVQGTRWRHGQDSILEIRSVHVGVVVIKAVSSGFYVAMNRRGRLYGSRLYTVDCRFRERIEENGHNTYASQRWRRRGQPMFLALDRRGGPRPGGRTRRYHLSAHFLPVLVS
PAX8 inh HTS = inhibitors of PAX8 transcriptional activity in RMG-I cells; RMG-I TPO-luciferase reporter, SteadyGlo, 24 h; inhibition, % at 12.6 µM; hit rate 1.2% among 360,000;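 active = mean replicate inhibition at least 60% with every replicate also reaching 60%; inconclusive = only one of the two criteria is met; inactive = mean below 60% and not all replicates reaching 60%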;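 note: luciferase light reporting Pax8 driven TPO promoter activity; plate controls were median of neutral control wells for no effect and mitoxantrone controls for full effect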
PGC1a acetyl inh = lowers PGC1a acetylation signal in U2OS cells; AlphaScreen anti-acetyl-lysine; with virally co-expressed GCN5 acetyltransferase; inhibition, % at 15.6 µM; hit rate 0.17% among 350,000; AID 651687;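 active = every replicate shows inhibition of at least 40%; inconclusive = mean inhibition at least 40% but some replicate below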;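 note: 0% = neutral control wells and 100% = positive control wells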
HIV Env fusion = inhibitors of HIV Env-mediated cell fusion | inhibition, % at 12.3 µM | hit rate 1.1% among 360,000 | HeLa-JRFL Env/CEM21 cell fusion, luciferase;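 active = mean replicate inhibition score of at least 50 and every replicate individually at or above 50; inconclusive = only one of the two criteria met; inactive = mean below 50 and not all replicates reaching 50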;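 note: 0% = plate neutral controls and 100% = maraviroc near 300 nM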
FN deposition inh = fibronectin deposition inhibition; AH1F fibroblasts, Alexa488-fibronectin deposition fluorescence, overnight; inhibition, % at 12.6 µM; hit rate 0.086% among 350,000;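 active = mean inhibition across replicates of 30% or more, regardless of how many single replicates reach that level; inconclusive = mean under 30% yet at least half of replicates reach 30%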;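 note: positive control wells lacked labelled fibronectin entirely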
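Test system: AH1F fibroblast monolayer depositing Alexa488-labelled fibronectin into matrix. Input: 10000 cells per well. Technique: fluorescence, ex 485 nm, em 525 nm. Buffer or medium: DMEM plus 2% serum, read in PBS. Timing: 1 h cell adhesion before compound, then overnight fibronectin incubation. Compound: single dose, pinned. Read-out basis: inhibition from reduced deposited-fibronectin fluorescence.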
Numbers without * were called inactive; [ ] = dose if it differs, or a comment. Hits are enriched below; roughly 3.1% of the tested compounds scored in any of these assays.

For Cc1ccc(-n2ncc3c(NCc4cccnc4)ncnc32)c(C)c1 the results were PAX8 inh HTS 3, HIV Env fusion 58* and FN deposition inh -12.
Screening COc1ccccc1N(CC(=O)Nc1ccccc1)S(=O)(=O)c1cccs1 returned EWS-Fli block -18, FGF22 binding 0, PAX8 inh HTS -20, PGC1a acetyl inh -3, HIV Env fusion -1 and FN deposition inh -5.
C[C@H](CO)N1C[C@H](C)[C@@H](CN(C)C(=O)Nc2cccc3ccccc23)Oc2c(NC(=O)Nc3cccc4ccccc34)cccc2C1=O was read as EWS-Fli block 21, FGF22 binding 0 and HIV Env fusion -18[16.7 µM].
Screening CN(C)c1ccnc2sc(C(=O)c3ccc(Br)cc3)c(N)c12 returned EWS-Fli block -33, FGF22 binding 0, PAX8 inh HTS -28 and HIV Env fusion -3.
`COc1ccc(S(=O)(=O)N(C)C[C@@H]2Oc3ccc(NC(=O)Nc4ccc5c(c4)OCO5)cc3CC(=O)N([C@@H](C)CO)C[C@H]2C)cc1` gave EWS-Fli block -2, FGF22 binding 0, PAX8 inh HTS 16, PGC1a acetyl inh 3 and HIV Env fusion 33[16.7 µM].
COc1cc(S(=O)(=O)N2CCOCC2)ccc1NC(=O)COC(=O)/C=C/c1cc(OC)c(OC)c(OC)c1 was read as EWS-Fli block 9, FGF22 binding 43*, PAX8 inh HTS -3, HIV Env fusion inconclusive and FN deposition inh -3.
For COc1ccc(NC(=O)Nc2ccc3c(c2)C(=O)N([C@@H](C)CO)C[C@@H](C)[C@@H](CN(C)Cc2ccc(Cl)c(Cl)c2)OCCCC[C@@H](C)O3)cc1 the results were EWS-Fli block -2, FGF22 binding -1, PAX8 inh HTS 75*, PGC1a acetyl inh -4 and HIV Env fusion 20[16.7 µM].
`Cn1c(-c2ccccn2)[n+](C)c2ccccc21` gave EWS-Fli block 10, FGF22 binding 43*, PAX8 inh HTS -16, HIV Env fusion -5 and FN deposition inh 1.
`COc1ccc2[nH]c(-c3cccc(F)c3)cc(=O)c2c1` gave EWS-Fli block 30, FGF22 binding 0, PAX8 inh HTS -6, PGC1a acetyl inh 6, HIV Env fusion inactive and FN deposition inh 0.
For Cn1c(C(=O)NCCCN2CCN(c3ccccc3F)CC2)cc2c(=O)[nH]c3ccccc3c21 the results were PGC1a acetyl inh 8 and HIV Env fusion 94*.
For COc1cccc(S(=O)(=O)N[C@H]2CC[C@@H](CCNC(=O)Nc3cc(F)ccc3F)O[C@@H]2CO)c1 the results were EWS-Fli block -3, FGF22 binding 0, PAX8 inh HTS 11, PGC1a acetyl inh -13, HIV Env fusion 19[16.7 µM] and FN deposition inh -3.
`O=C(C[C@H]1CC[C@H]2[C@@H](COC[C@H](O)CN2S(=O)(=O)c2cccc(Cl)c2)O1)Nc1ccc(-c2ccccc2)cc1` gave EWS-Fli block -8, PAX8 inh HTS 57, PGC1a acetyl inh -1 and FN deposition inh -4.
`O=C1[C@H]2[C@@H](c3ccc(F)cc3)N3C(=O)N(c4cccc(F)c4)C(=O)[C@@]3(Cc3ccccc3)[C@H]2C(=O)N1C1CCCCC1` gave EWS-Fli block 3, FGF22 binding 0, PAX8 inh HTS 6, PGC1a acetyl inh 7, HIV Env fusion 95* and FN deposition inh -4.
Cn1nc(C(=O)N2CCOCC2)c([N+](=O)[O-])c1C(=O)N1CCOCC1 was read as EWS-Fli block 4, FGF22 binding 44*, PAX8 inh HTS -6, HIV Env fusion 10 and FN deposition inh 7.
For COc1ccc(-c2c[n+]3c(n2-c2ccccc2)CCCCC3)cc1 the results were EWS-Fli block 17, FGF22 binding 0, PAX8 inh HTS 56, HIV Env fusion 25 and FN deposition inh -10.
Cn1c(C(=O)O)c(CC(=O)Nc2ccccc2F)c2ccccc21 was read as HIV Env fusion -39 and FN deposition inh 17.
CO[C@H]1CN(C)C(=O)c2cc(NS(=O)(=O)c3cn(C)cn3)ccc2OC[C@@H](C)N(CC2CC2)C[C@@H]1C was read as EWS-Fli block 0, FGF22 binding 0, PGC1a acetyl inh -6, HIV Env fusion 19[16.7 µM] and FN deposition inh -7.
Screening CCOC(=O)CC(NC(=O)c1cccc2c1C(=O)N(Cc1cccnc1)C2)c1ccc(OCC)c(OC)c1 (stereo unspecified) returned EWS-Fli block 2, FGF22 binding 43*, PAX8 inh HTS 17, PGC1a acetyl inh 6, HIV Env fusion -27 and FN deposition inh -2.
Screening CC(C)C[C@H]1CNC(=S)N1CC1CCCN1C[C@H](Cc1ccccc1)N1C[C@H](Cc2ccc(O)cc2)N(CC2CCCCCC2)C1=S (stereo partly specified) returned EWS-Fli block 7, FGF22 binding 1, PAX8 inh HTS -5, PGC1a acetyl inh 51* and HIV Env fusion -40.
For Cc1noc(C)c1S(=O)(=O)N(C)C[C@H]1Oc2ccc(NC(=O)Cc3cn(C)c4ccccc34)cc2C(=O)N([C@H](C)CO)C[C@@H]1C the results were FN deposition inh 9.
Screening O=C1C2C3C=CC(CC3)C2S(=O)(=O)C2C3C=CC(CC3)C12 (stereo unspecified) returned EWS-Fli block 6, FGF22 binding 44*, PAX8 inh HTS 8, PGC1a acetyl inh 0 and FN deposition inh 3.
For COC(=O)c1ccc(Nc2cc(C)nc3ccc(C)cc23)cc1 the results were EWS-Fli block 19, FGF22 binding 0, PAX8 inh HTS 24, PGC1a acetyl inh -13, HIV Env fusion 5 and FN deposition inh 12.
`C=CCC[C@H](Cc1ccc(F)cc1)C(=O)OC[C@H](C)NC(=O)[C@H](CC=C)CC(=O)NCCO` gave EWS-Fli block -6, FGF22 binding 0, PAX8 inh HTS 36, HIV Env fusion 19 and FN deposition inh 13.
`Cn1cc(C(=O)c2ccc(Cl)cc2Cl)cc1C(=O)N/N=C(\N)COc1ccc(Cl)cc1` gave EWS-Fli block 25, FGF22 binding 0, PAX8 inh HTS 70*, PGC1a acetyl inh -15, HIV Env fusion 37 and FN deposition inh 6.
`Cc1cc(/C=C2\NC(=S)N(C)C2=O)ccc1N1CCCC1` gave EWS-Fli block -80, FGF22 binding 0, PAX8 inh HTS -153, PGC1a acetyl inh -1, HIV Env fusion -17 and FN deposition inh -25.
Screening COc1ccc2c3c(n(C)c2c1)[C@H](CO)N(C(=O)Nc1ccc(F)cc1)CC31CCN(C(=O)c2ccc3c(c2)OCO3)CC1 returned EWS-Fli block -8, PAX8 inh HTS 77*, PGC1a acetyl inh 13 and FN deposition inh -2.
